Test results as given in ChEMBL document CHEMBL5357072, “Structural Modification of Noscapine via Photoredox/Nickel Dual Catalysis for the Discovery of S-Phase Arresting Agents” (ACS Med Chem Lett, 2024).

System: MOLM-13
Assay: Cell cycle arrest in human MOLM-13 cells assessed as accumulation of G0/G1 phase cells at 10 uM incubated for 24 hrs by RNase A/PI staining based flow cytometry analysis (reference value: 38.14%)
Type: functional
Conditions: not given

Compound	Activity [%]
COc1ccc2c(c1OC)C(=O)O[C@@H]2[C@H]1c2c(c(CC3CN(C(=O)OCc4ccccc4)C3)c3c(c2OC)OCO3)CCN1C(=O)OC(C)(C)C	12.45

System: NB-4
Assay: Antiproliferative activity against human NB4 cells assessed as inhibition of cell growth incubated for 48 hrs by CCK8 assay
Type: functional, cell-based
Conditions: NB-4, 48 h
Method in brief: (§1)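 CCK-8 growth-inhibition assay in the malignant haematological lines MOLM-13, NB4 and Jeko-1 and in normal PBMC. Cells were treated across a range of doses and IC50 taken as the half-maximal growth-inhibitory concentration. Data are mean ± SD of triplicate samples, and experiments were repeated at least three times.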

Compound	IC50 [µM]
COc1ccc2c(c1OC)C(=O)O[C@@H]2[C@H]1c2c(c(CC3CN(C(=O)OCc4ccccc4)C3)c3c(c2OC)OCO3)CCN1C(=O)OC(C)(C)C	5.25

System: MOLM-13
Assay: Induction of apoptosis in human MOLM-13 cells assessed as late apoptotic cells at 2.5 uM incubated for 48 hrs by Annexin V-FITC/PI staining based flow cytometric analysis (reference value: 3.17%)
Type: functional
Conditions: not given

Compound	Activity [%]
COc1ccc2c(c1OC)C(=O)O[C@@H]2[C@H]1c2c(c(CC3CN(C(=O)OCc4ccccc4)C3)c3c(c2OC)OCO3)CCN1C(=O)OC(C)(C)C	4.35

System: MOLM-13
Assay: Cell cycle arrest in human MOLM-13 cells assessed as accumulation of G2/M phase cells at 2.5 uM incubated for 24 hrs by RNase A/PI staining based flow cytometry analysis (reference value: 11.74%)
Type: functional
Conditions: not given

Compound	Activity [%]
COc1ccc2c(c1OC)C(=O)O[C@@H]2[C@H]1c2c(c(CC3CN(C(=O)OCc4ccccc4)C3)c3c(c2OC)OCO3)CCN1C(=O)OC(C)(C)C	16.36

System: MOLM-13
Assay: Cell cycle arrest in human MOLM-13 cells assessed as accumulation of S phase cells at 10 uM incubated for 24 hrs by RNase A/PI staining based flow cytometry analysis (reference value: 50.12%)
Type: functional
Conditions: not given

Compound	Activity [%]
COc1ccc2c(c1OC)C(=O)O[C@@H]2[C@H]1c2c(c(CC3CN(C(=O)OCc4ccccc4)C3)c3c(c2OC)OCO3)CCN1C(=O)OC(C)(C)C	82.44

System: MOLM-13
Assay: Induction of apoptosis in human MOLM-13 cells assessed as viable cells at 5 uM incubated for 48 hrs by Annexin V-FITC/PI staining based flow cytometric analysis (reference value: 92.24%)
Type: functional
Conditions: read-out: Activity

Compound	viability at 5 µM [%]
COc1ccc2c(c1OC)C(=O)O[C@@H]2[C@H]1c2c(c(CC3CN(C(=O)OCc4ccccc4)C3)c3c(c2OC)OCO3)CCN1C(=O)OC(C)(C)C	62

System: MOLM-13
Assay: Induction of apoptosis in human MOLM-13 cells assessed as necrotic cells at 2.5 uM incubated for 48 hrs by Annexin V-FITC/PI staining based flow cytometric analysis (reference value: 0.48%)
Type: functional
Conditions: not given

Compound	Activity [%]
COc1ccc2c(c1OC)C(=O)O[C@@H]2[C@H]1c2c(c(CC3CN(C(=O)OCc4ccccc4)C3)c3c(c2OC)OCO3)CCN1C(=O)OC(C)(C)C	0.52

System: MOLM-13
Assay: Induction of apoptosis in human MOLM-13 cells assessed as early apoptotic cells at 10 uM incubated for 48 hrs by Annexin V-FITC/PI staining based flow cytometric analysis (reference value: 4.10%)
Type: functional
Conditions: not given

Compound	Activity [%]
COc1ccc2c(c1OC)C(=O)O[C@@H]2[C@H]1c2c(c(CC3CN(C(=O)OCc4ccccc4)C3)c3c(c2OC)OCO3)CCN1C(=O)OC(C)(C)C	19.67

System: MOLM-13
Assay: Cell cycle arrest in human MOLM-13 cells assessed as accumulation of G2/M phase cells at 5 uM incubated for 24 hrs by RNase A/PI staining based flow cytometry analysis (reference value: 11.74%)
Type: functional
Conditions: not given

Compound	Activity [%]
COc1ccc2c(c1OC)C(=O)O[C@@H]2[C@H]1c2c(c(CC3CN(C(=O)OCc4ccccc4)C3)c3c(c2OC)OCO3)CCN1C(=O)OC(C)(C)C	9.96

System: JeKo-1
Assay: Antiproliferative activity against human JeKo-1 cells assessed as inhibition of cell growth incubated for 48 hrs by CCK8 assay
Type: functional, cell-based
Conditions: JeKo-1, 48 h
Method in brief: as §1

Compound	IC50 [µM]
COc1ccc2c(c1OC)C(=O)O[C@@H]2[C@H]1c2c(c(CC3CN(C(=O)OCc4ccccc4)C3)c3c(c2OC)OCO3)CCN1C(=O)OC(C)(C)C	3.39

System: A549
Assay: Antiproliferative activity against human A549 cells assessed as cell growth inhibition at 10 uM incubated for 48 hrs by CCK8 assay relative to control
Type: functional
Conditions: read-out: GI
Method in brief: (§2)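 Single-concentration screen of six cancer cell lines. Cells were exposed to 10 μM compound and growth was measured by CCK-8 assay. Results are reported as inhibition rate at 10 μM.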

Compound	inhibition of growth at 10 µM [%]
COc1ccc2c(c1OC)C(=O)O[C@@H]2[C@H]1c2c(c(CC3CN(C(=O)OCc4ccccc4)C3)c3c(c2OC)OCO3)CCN1C(=O)OC(C)(C)C	57

System: MOLM-13
Assay: Induction of apoptosis in human MOLM-13 cells assessed as viable cells at 2.5 uM incubated for 48 hrs by Annexin V-FITC/PI staining based flow cytometric analysis (reference value: 92.24%)
Type: functional
Conditions: read-out: Activity

Compound	viability at 2.5 µM [%]
COc1ccc2c(c1OC)C(=O)O[C@@H]2[C@H]1c2c(c(CC3CN(C(=O)OCc4ccccc4)C3)c3c(c2OC)OCO3)CCN1C(=O)OC(C)(C)C	90.1

System: MOLM-13
Assay: Cell cycle arrest in human MOLM-13 cells assessed as accumulation of S phase cells at 5 uM incubated for 24 hrs by RNase A/PI staining based flow cytometry analysis (reference value: 50.12%)
Type: functional
Conditions: not given

Compound	Activity [%]
COc1ccc2c(c1OC)C(=O)O[C@@H]2[C@H]1c2c(c(CC3CN(C(=O)OCc4ccccc4)C3)c3c(c2OC)OCO3)CCN1C(=O)OC(C)(C)C	73.67

System: MOLM-13
Assay: Cell cycle arrest in human MOLM-13 cells assessed as accumulation of G0/G1 phase cells at 5 uM incubated for 24 hrs by RNase A/PI staining based flow cytometry analysis (reference value: 38.14%)
Type: functional
Conditions: not given

Compound	Activity [%]
COc1ccc2c(c1OC)C(=O)O[C@@H]2[C@H]1c2c(c(CC3CN(C(=O)OCc4ccccc4)C3)c3c(c2OC)OCO3)CCN1C(=O)OC(C)(C)C	16.37

System: MOLM-13
Assay: Induction of apoptosis in human MOLM-13 cells assessed as late apoptotic cells at 5 uM incubated for 48 hrs by Annexin V-FITC/PI staining based flow cytometric analysis (reference value: 3.17%)
Type: functional
Conditions: not given

Compound	Activity [%]
COc1ccc2c(c1OC)C(=O)O[C@@H]2[C@H]1c2c(c(CC3CN(C(=O)OCc4ccccc4)C3)c3c(c2OC)OCO3)CCN1C(=O)OC(C)(C)C	18.62

System: NB-4
Assay: Antiproliferative activity against human NB4 cells assessed as cell growth inhibition at 10 uM incubated for 48 hrs by CCK8 assay relative to control
Type: functional
Conditions: read-out: GI
Method in brief: as §2

Compound	inhibition of growth at 10 µM [%]
COc1ccc2c(c1OC)C(=O)O[C@@H]2[C@H]1c2c(c(CC3CN(C(=O)OCc4ccccc4)C3)c3c(c2OC)OCO3)CCN1C(=O)OC(C)(C)C	60.5

System: MOLM-13
Assay: Cell cycle arrest in human MOLM-13 cells assessed as accumulation of S phase cells at 2.5 uM incubated for 24 hrs by RNase A/PI staining based flow cytometry analysis (reference value: 50.12%)
Type: functional
Conditions: not given

Compound	Activity [%]
COc1ccc2c(c1OC)C(=O)O[C@@H]2[C@H]1c2c(c(CC3CN(C(=O)OCc4ccccc4)C3)c3c(c2OC)OCO3)CCN1C(=O)OC(C)(C)C	46.7

System: MOLM-13
Assay: Cell cycle arrest in human MOLM-13 cells assessed as accumulation of G2/M phase cells at 10 uM incubated for 24 hrs by RNase A/PI staining based flow cytometry analysis (reference value: 11.74%)
Type: functional
Conditions: not given

Compound	Activity [%]
COc1ccc2c(c1OC)C(=O)O[C@@H]2[C@H]1c2c(c(CC3CN(C(=O)OCc4ccccc4)C3)c3c(c2OC)OCO3)CCN1C(=O)OC(C)(C)C	5.11

System: MOLM-13
Assay: Antiproliferative activity against human MOLM-13 cells assessed as cell growth inhibition at 10 uM incubated for 48 hrs by CCK8 assay relative to control
Type: functional
Conditions: read-out: GI
Method in brief: as §2

Compound	inhibition of growth at 10 µM [%]
COc1ccc2c(c1OC)C(=O)O[C@@H]2[C@H]1c2c(c(CC3CN(C(=O)OCc4ccccc4)C3)c3c(c2OC)OCO3)CCN1C(=O)OC(C)(C)C	79.8

System: PBMC
Assay: Cytotoxicity against human PBMC assessed as reduction in cell viability incubated for 48 hrs by CCK8 assay
Type: toxicity, cell-based
Conditions: not given
Method in brief: as §1

Compound	Activity
COc1ccc2c(c1OC)C(=O)O[C@@H]2[C@H]1c2c(c(CC3CN(C(=O)OCc4ccccc4)C3)c3c(c2OC)OCO3)CCN1C(=O)OC(C)(C)C	Non-Toxic

System: U-251
Assay: Antiproliferative activity against human U-251 cells assessed as cell growth inhibition at 10 uM incubated for 48 hrs by CCK8 assay relative to control
Type: functional
Conditions: read-out: GI
Method in brief: as §2

Compound	inhibition of growth at 10 µM [%]
COc1ccc2c(c1OC)C(=O)O[C@@H]2[C@H]1c2c(c(CC3CN(C(=O)OCc4ccccc4)C3)c3c(c2OC)OCO3)CCN1C(=O)OC(C)(C)C	37.1

System: MOLM-13
Assay: Cell cycle arrest in human MOLM-13 cells assessed as accumulation of G0/G1 phase cells at 2.5 uM incubated for 24 hrs by RNase A/PI staining based flow cytometry analysis (reference value: 38.14%)
Type: functional
Conditions: not given

Compound	Activity [%]
COc1ccc2c(c1OC)C(=O)O[C@@H]2[C@H]1c2c(c(CC3CN(C(=O)OCc4ccccc4)C3)c3c(c2OC)OCO3)CCN1C(=O)OC(C)(C)C	36.94

System: MOLM-13
Assay: Induction of apoptosis in human MOLM-13 cells assessed as early apoptotic cells at 2.5 uM incubated for 48 hrs by Annexin V-FITC/PI staining based flow cytometric analysis (reference value: 4.10%)
Type: functional
Conditions: not given

Compound	Activity [%]
COc1ccc2c(c1OC)C(=O)O[C@@H]2[C@H]1c2c(c(CC3CN(C(=O)OCc4ccccc4)C3)c3c(c2OC)OCO3)CCN1C(=O)OC(C)(C)C	5.01

System: MOLM-13
Assay: Induction of apoptosis in human MOLM-13 cells assessed as viable cells at 10 uM incubated for 48 hrs by Annexin V-FITC/PI staining based flow cytometric analysis (reference value: 92.24%)
Type: functional
Conditions: read-out: Activity

Compound	viability at 10 µM [%]
COc1ccc2c(c1OC)C(=O)O[C@@H]2[C@H]1c2c(c(CC3CN(C(=O)OCc4ccccc4)C3)c3c(c2OC)OCO3)CCN1C(=O)OC(C)(C)C	53.5

System: HeLa
Assay: Antiproliferative activity against human HeLa cells assessed as cell growth inhibition at 10 uM incubated for 48 hrs by CCK8 assay relative to control
Type: functional
Conditions: read-out: GI
Method in brief: as §2

Compound	inhibition of growth at 10 µM [%]
COc1ccc2c(c1OC)C(=O)O[C@@H]2[C@H]1c2c(c(CC3CN(C(=O)OCc4ccccc4)C3)c3c(c2OC)OCO3)CCN1C(=O)OC(C)(C)C	62.7

System: MOLM-13
Assay: Induction of apoptosis in human MOLM-13 cells assessed as necrotic cells at 10 uM incubated for 48 hrs by Annexin V-FITC/PI staining based flow cytometric analysis (reference value: 0.48%)
Type: functional
Conditions: not given

Compound	Activity [%]
COc1ccc2c(c1OC)C(=O)O[C@@H]2[C@H]1c2c(c(CC3CN(C(=O)OCc4ccccc4)C3)c3c(c2OC)OCO3)CCN1C(=O)OC(C)(C)C	3.2

System: MOLM-13
Assay: Antiproliferative activity against human MOLM-13 cells assessed as inhibition of cell growth incubated for 48 hrs by CCK8 assay
Type: functional, cell-based
Conditions: MOLM-13, 48 h
Method in brief: as §1

Compound	IC50 [µM]
COc1ccc2c(c1OC)C(=O)O[C@@H]2[C@H]1c2c(c(CC3CN(C(=O)OCc4ccccc4)C3)c3c(c2OC)OCO3)CCN1C(=O)OC(C)(C)C	3.12

System: JeKo-1
Assay: Antiproliferative activity against human JeKo-1 cells assessed as cell growth inhibition at 10 uM incubated for 48 hrs by CCK8 assay relative to control
Type: functional
Conditions: read-out: GI
Method in brief: as §2

Compound	inhibition of growth at 10 µM [%]
COc1ccc2c(c1OC)C(=O)O[C@@H]2[C@H]1c2c(c(CC3CN(C(=O)OCc4ccccc4)C3)c3c(c2OC)OCO3)CCN1C(=O)OC(C)(C)C	74.3

System: MOLM-13
Assay: Induction of apoptosis in human MOLM-13 cells assessed as necrotic cells at 5 uM incubated for 48 hrs by Annexin V-FITC/PI staining based flow cytometric analysis (reference value: 0.48%)
Type: functional
Conditions: not given

Compound	Activity [%]
COc1ccc2c(c1OC)C(=O)O[C@@H]2[C@H]1c2c(c(CC3CN(C(=O)OCc4ccccc4)C3)c3c(c2OC)OCO3)CCN1C(=O)OC(C)(C)C	2.41

System: MOLM-13
Assay: Induction of apoptosis in human MOLM-13 cells assessed as late apoptotic cells at 10 uM incubated for 48 hrs by Annexin V-FITC/PI staining based flow cytometric analysis (reference value: 3.17%)
Type: functional
Conditions: not given

Compound	Activity [%]
COc1ccc2c(c1OC)C(=O)O[C@@H]2[C@H]1c2c(c(CC3CN(C(=O)OCc4ccccc4)C3)c3c(c2OC)OCO3)CCN1C(=O)OC(C)(C)C	23.68

System: MOLM-13
Assay: Induction of apoptosis in human MOLM-13 cells assessed as early apoptotic cells at 5 uM incubated for 48 hrs by Annexin V-FITC/PI staining based flow cytometric analysis (reference value: 4.10%)
Type: functional
Conditions: not given

Compound	Activity [%]
COc1ccc2c(c1OC)C(=O)O[C@@H]2[C@H]1c2c(c(CC3CN(C(=O)OCc4ccccc4)C3)c3c(c2OC)OCO3)CCN1C(=O)OC(C)(C)C	16.95
